Activity calls are given as the source filed them. The calls are words filed in the database; no cut-off is given here.
Assays:
[1] = molecular target: T1, Excitatory amino acid transporter 3 (Homo sapiens) (UniProt P43005); assay: Inhibition of human EAAT3 expressed in HEK293 cells at 300 uM by [3H]D-Asp uptake assay; type: cell-based
T1 sequence (whole entry): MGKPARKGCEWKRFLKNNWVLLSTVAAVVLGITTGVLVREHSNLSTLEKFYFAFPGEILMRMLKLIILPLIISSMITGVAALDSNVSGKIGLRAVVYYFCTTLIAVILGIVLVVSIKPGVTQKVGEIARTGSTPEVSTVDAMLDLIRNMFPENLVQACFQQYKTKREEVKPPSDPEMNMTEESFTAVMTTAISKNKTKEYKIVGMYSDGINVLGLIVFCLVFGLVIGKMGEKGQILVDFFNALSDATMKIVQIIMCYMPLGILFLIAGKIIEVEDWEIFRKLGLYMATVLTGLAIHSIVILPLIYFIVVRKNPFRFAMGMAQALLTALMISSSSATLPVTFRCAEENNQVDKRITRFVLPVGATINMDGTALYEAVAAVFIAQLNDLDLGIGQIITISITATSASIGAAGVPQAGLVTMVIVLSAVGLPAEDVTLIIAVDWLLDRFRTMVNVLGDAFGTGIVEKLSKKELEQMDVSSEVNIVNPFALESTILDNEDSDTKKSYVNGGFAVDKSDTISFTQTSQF
Procedure, shortened: (§1)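 [3H]-D-Asp uptake was measured in HEK293 cell lines expressing EAAT2 or EAAT3. Each analogue was tested at the highest concentration possible for it (75, 100, 300 or 1000 μM) to assess inhibitory activity.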

[2] = molecular target: Excitatory amino acid transporter 2 (Homo sapiens) (UniProt P43004); assay: Inhibition of human EAAT2 expressed in HEK293 cells at 300 uM by [3H]D-Asp uptake assay; type: cell-based; procedure, shortened: as §1
Chain of Excitatory amino acid transporter 2 (Homo sapiens) (P43004 whole entry): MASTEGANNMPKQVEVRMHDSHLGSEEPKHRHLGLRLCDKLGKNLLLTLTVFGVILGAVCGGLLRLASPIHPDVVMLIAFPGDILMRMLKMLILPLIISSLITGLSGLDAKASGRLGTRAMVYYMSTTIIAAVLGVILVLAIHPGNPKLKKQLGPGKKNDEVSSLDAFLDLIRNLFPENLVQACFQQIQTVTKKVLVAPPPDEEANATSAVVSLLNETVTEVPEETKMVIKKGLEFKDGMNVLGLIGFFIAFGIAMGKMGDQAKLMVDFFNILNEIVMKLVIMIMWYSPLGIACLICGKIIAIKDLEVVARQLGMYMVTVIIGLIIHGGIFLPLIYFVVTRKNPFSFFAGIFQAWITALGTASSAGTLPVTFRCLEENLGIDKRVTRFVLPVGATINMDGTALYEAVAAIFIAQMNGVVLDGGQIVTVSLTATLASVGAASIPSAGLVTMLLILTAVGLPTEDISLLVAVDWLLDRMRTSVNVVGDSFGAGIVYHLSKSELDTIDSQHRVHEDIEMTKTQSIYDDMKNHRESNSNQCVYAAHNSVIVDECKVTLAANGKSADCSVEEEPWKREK

[3] = molecular target: T1, Excitatory amino acid transporter 3 (Homo sapiens); assay: Inhibition of human EAAT3 expressed in HEK293 cells at 1000 uM by [3H]D-Asp uptake assay; type: cell-based; procedure, shortened: as §1
[4] = molecular target: Excitatory amino acid transporter 1 (Homo sapiens, UniProt P43003); assay: Inhibition of human EAAT1 expressed in HEK293 cells by [3H]D-Asp uptake assay; type: cell-based; conditions: for pIC50: hek293
Chain of Excitatory amino acid transporter 1 (P43003 whole entry): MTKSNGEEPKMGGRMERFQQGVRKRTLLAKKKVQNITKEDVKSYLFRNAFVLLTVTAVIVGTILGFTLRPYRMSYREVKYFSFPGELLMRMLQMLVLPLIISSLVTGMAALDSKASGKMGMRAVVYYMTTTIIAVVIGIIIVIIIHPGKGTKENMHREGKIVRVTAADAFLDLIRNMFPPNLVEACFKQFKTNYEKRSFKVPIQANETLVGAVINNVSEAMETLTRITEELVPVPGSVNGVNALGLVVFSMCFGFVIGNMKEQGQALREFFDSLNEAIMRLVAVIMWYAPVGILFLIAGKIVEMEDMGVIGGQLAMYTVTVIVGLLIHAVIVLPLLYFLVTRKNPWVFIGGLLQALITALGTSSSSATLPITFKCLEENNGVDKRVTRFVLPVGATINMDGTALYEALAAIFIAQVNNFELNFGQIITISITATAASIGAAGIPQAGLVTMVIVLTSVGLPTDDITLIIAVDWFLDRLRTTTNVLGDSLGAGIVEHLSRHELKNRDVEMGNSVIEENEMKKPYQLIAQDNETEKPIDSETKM

[5] = molecular target: Excitatory amino acid transporter 2 (Homo sapiens) (UniProt P43004); assay: Inhibition of human EAAT2 expressed in HEK293 cells at 1000 uM by [3H]D-Asp uptake assay; type: cell-based; procedure, shortened: as §1
[6] = molecular target: T1, Excitatory amino acid transporter 3 (Homo sapiens); assay: Inhibition of human EAAT3 expressed in HEK293 cells at 100 uM by [3H]D-Asp uptake assay; type: cell-based; procedure, shortened: as §1
[7] = molecular target: Excitatory amino acid transporter 2 (Homo sapiens) (UniProt P43004); assay: Inhibition of human EAAT2 expressed in HEK293 cells at 100 uM by [3H]D-Asp uptake assay; type: cell-based; procedure, shortened: as §1
[8] = Terminal half life in Sprague-Dawley rat at 10 mg/kg; type: ADME, organism-based; design: dose 10 mg/kg; conditions: in vivo, read-out: beta t1/2
Procedure, shortened: (§2)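 Male Sprague-Dawley rats (225 g at arrival) received an oral dose of 10 mg/kg, formulated in 100% PEG400 (5 mL/kg). Three groups (n = 3/group) were sampled at 0.5, 1 and 2 h for cardiac EDTA plasma (under isoflurane) and whole brain homogenized in 70% acetonitrile. UPLC-MS/MS quantitation used an internal standard, with a brain limit of quantification of 10 ng/g.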

[9] = tested on: Brain; assay: Drug level in Sprague-Dawley rat brain at 10 mg/kg; type: ADME, organism-based; design: dose 10 mg/kg; conditions: in vivo; procedure, shortened: as §2
[10] = molecular target: Excitatory amino acid transporter 2 (Homo sapiens) (UniProt P43004); assay: Inhibition of human EAAT2 expressed in HEK293 cells at 75 uM by [3H]D-Asp uptake assay; type: cell-based; procedure, shortened: as §1
[11] = molecular target: T1, Excitatory amino acid transporter 3 (Homo sapiens); assay: Inhibition of human EAAT3 expressed in HEK293 cells at 75 uM by [3H]D-Asp uptake assay; type: cell-based; procedure, shortened: as §1

SMILES | inhibition [1] | inhibition [2] | IC50 ([4]; read-out: IC50) [µM] | inhibition [6] | inhibition [7] | IC50 ([4]; read-out: pIC50 (converted)) [µM] | further results
CC1C(C#N)=C(N)OC2=C1C(=O)CC(c1ccccc1)C2 (stereo unspecified) | inactive | inactive | – | – | – | – | –
CCO/C=N/C1=C(C#N)C(c2ccccc2)C2=C(CC(c3ccccc3)CC2=O)O1 (stereo unspecified) | – | – | > 1000 | – | – | – | inhibition [3]: inactive; pIC50 [4]: < 3; inhibition [5]: inactive
NC(=O)C1=C(N)OC2=C(C(=O)CC(c3ccccc3)C2)C1c1ccccc1 (stereo unspecified) | – | – | > 100 | inactive | inactive | – | pIC50 [4]: < 4
N#CC1=C(N)OC2=C(C(=O)N[C@H](c3ccccc3)C2)[C@@H]1c1ccccc1 (relative stereo) | inactive | inactive | > 300 | – | – | > 316 | –
N#CC1=C(N)OC2=C(C(=O)O[C@H](c3ccccc3)C2)[C@@H]1c1ccccc1 (relative stereo) | inactive | inactive | > 300 | – | – | > 316 | –
NC1=CC(c2ccccc2)C2=C(CC(c3ccccc3)CC2=O)O1 (stereo unspecified) | – | – | > 100 | inactive | inactive | – | pIC50 [4]: < 4
COc1ccc(C2C(C#N)=C(N)OC3=C2C(=O)CC(c2cccc4ccccc24)C3)cc1 (stereo unspecified) | inactive | inactive | – | – | – | – | half-life [8]: 30 min; Drug uptake [9]: < 10 ng/g
N#CC1=C(N)OC2=C(C(=O)CC(c3ccccc3)C2)C1c1ccccc1 (stereo unspecified) | – | – | 3.8 | – | – | 6.31 | inhibition [3]: inactive; inhibition [5]: inactive
COc1ccc(C2C(C#N)=C(N)OC3=C2C(=O)CC(Cc2ccccc2)C3)cc1 (stereo unspecified) | – | – | 5.1 | inactive | inactive | 4.79 | –
CC(=O)NC1=C(C#N)C(c2ccccc2)C2=C(CC(c3ccccc3)CC2=O)O1 (stereo unspecified) | – | – | > 100 | inactive | inactive | – | pIC50 [4]: < 4
COc1ccc(C2C(C#N)=C(N)OC3=C2C(=O)CC(c2ccc4ccccc4c2)C3)cc1 (stereo unspecified) | inactive | inactive | 3.2 | – | – | – | –
CC1C(C#N)=C(N)OC2=C1C(=O)CC(c1cccc3ccccc13)C2 (stereo unspecified) | – | – | 0.43 | inactive | inactive | 0.339 | –
CC(C)(C)OC(=O)C1=C(N)OC2=C(C(=O)CC(c3ccccc3)C2)C1c1ccccc1 (stereo unspecified) | – | – | > 75 | – | – | > 158 | inhibition [10]: inactive; inhibition [11]: inactive
CC1CC(=O)C2=C(C1)OC(N)=C(C#N)C2c1ccc2c(c1)OCO2 (stereo unspecified) | inactive | inactive | – | – | – | > 316 | –
N#CC1=C(N)OC2=C(C1)C(=O)CC(c1ccccc1)C2 (stereo unspecified) | inactive | inactive | – | – | – | > 316 | –
N#CC1=C(N)OC2=C(C(=O)O[C@@H](c3ccccc3)C2)[C@@H]1c1ccccc1 (relative stereo) | inactive | inactive | > 300 | – | – | > 316 | –
N#CC1=C(N)OC2=C(C(=O)CC(c3ccccc3)C2)C1c1ccccc1F (stereo unspecified) | – | – | – | inactive | inactive | – | –
N#CC1=COC2=C(C(=O)CC(c3ccccc3)C2)C1c1ccccc1 (stereo unspecified) | – | – | > 100 | inactive | inactive | – | pIC50 [4]: < 4
N#CC1=C(N)OC2=C(C(=O)CCC2)C1c1ccccc1F (stereo unspecified) | inactive | inactive | – | – | – | > 316 | –
N#CC1=C(N)OC2=C(C(=O)N[C@@H](c3ccccc3)C2)[C@@H]1c1ccccc1 (relative stereo) | inactive | inactive | > 300 | – | – | > 316 | –
COC(=O)C1=C(N)OC2=C(C(=O)CC(c3ccccc3)C2)C1c1ccccc1 (stereo unspecified) | inactive | inactive | > 300 | – | – | > 316 | –

Source: ChEMBL document CHEMBL1255223, “Structure-activity relationship study of first selective inhibitor of excitatory amino acid transporter subtype 1: 2-Amino-4-(4-methoxyphenyl)-7-(naphthalen-1-yl)-5-oxo-5,6,7,8-tetrahydro-4H-chromene-3-carbonitrile (UCPH-101)” (J Med Chem, 2010)
